Experimental data from ChEMBL document CHEMBL5724801, “EUbOPEN Chemogenomics Library - Multiplex” (2024).
“And” between values parts separate entries of the source, which are not always exact repeats. Identical values can stand only once.

Test system: Fibroblast
Assay: Multiplex assay against human fibroblast
Assay type: toxicity, cell-based
Outline: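 At seeding, live cells were stained with Hoechst33342, BioTracker Green Microtubule Cytoskeleton Dye, MitoTracker Red and Annexin V Alexa Fluor 680. After compound addition they were imaged on a CQ1 microscope at 37°C and 5% CO2, and CellPathfinder machine-learning gating sorted them into Hoechst high-intensity objects or normal cells, with normal cells further split into healthy, pyknosed or fragmented nuclei and pyknosed cells into mitotic or apoptotic. Tubulin, mitochondrial-mass and membrane-permeability phenotypes are given as per cents of cells with healthy nuclei.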

[1] = 12 h, 1 µM, compound concentration 1 uM
[2] = 12 h, 10 µM, compound concentration 10 uM
[3] = 24 h, 1 µM, compound concentration 1 uM
[4] = 24 h, 10 µM, compound concentration 10 uM
[5] = 48 h, 1 µM, compound concentration 1 uM
[6] = 48 h, 10 µM, compound concentration 10 uM

CN[C@@H](C)C(=O)N[C@H](C(=O)N1CCC[C@H]1C(=O)Nc1snnc1-c1ccccc1)C1CCCCC1 [GDC-0152]
Population Apoptotic (%) [1]: 70% and 33%
Population Fragmented Nuclei (%) [1]: 14% and 16%
Population Healthy Nuclei (%) [1]: 68% and 56%
Population Hoechst High Intensity Objects (%) [1]: 4% and 6%
Population Membrane Permeable-Phenotype (%) [1]: 1% and 6%
Population Mitochondria Different-Phenotype (%) [1]: 6% and 9%
Population Mitotic Cells (%) [1]: 30% and 66%
Population Normal (%) [1]: 95% and 93%
Population Pyknosed Nuclei (%) [1]: 16% and 26%
Population Tubulin-Different-Phenotype (%) [1]: 38% and 62%
Total Cell Count [1]: 127 and 121
Population Apoptotic (%) [2]: 38% and 24%
Population Fragmented Nuclei (%) [2]: 17% and 26%
Population Healthy Nuclei (%) [2]: 59% and 34%
Population Hoechst High Intensity Objects (%) [2]: 6% and 10%
Population Membrane Permeable-Phenotype (%) [2]: 0%
Population Mitochondria Different-Phenotype (%) [2]: 13% and 10%
Population Mitotic Cells (%) [2]: 61% and 75%
Population Normal (%) [2]: 93% and 90%
Population Pyknosed Nuclei (%) [2]: 22% and 39%
Population Tubulin-Different-Phenotype (%) [2]: 80% and 65%
Total Cell Count [2]: 144 and 150
Population Apoptotic (%) [3]: 60% and 37%
Population Fragmented Nuclei (%) [3]: 20% and 22%
Population Healthy Nuclei (%) [3]: 63% and 55%
Population Hoechst High Intensity Objects (%) [3]: 2% and 9%
Population Membrane Permeable-Phenotype (%) [3]: 1% and 2%
Population Mitochondria Different-Phenotype (%) [3]: 1% and 11%
Population Mitotic Cells (%) [3]: 40% and 62%
Population Normal (%) [3]: 97% and 90%
Population Pyknosed Nuclei (%) [3]: 16% and 22%
Population Tubulin-Different-Phenotype (%) [3]: 30% and 61%
Total Cell Count [3]: 123 and 133
Population Apoptotic (%) [4]: 67% and 41%
Population Fragmented Nuclei (%) [4]: 14% and 33%
Population Healthy Nuclei (%) [4]: 58% and 34%
Population Hoechst High Intensity Objects (%) [4]: 5% and 8%
Population Membrane Permeable-Phenotype (%) [4]: 0% and 16%
Population Mitochondria Different-Phenotype (%) [4]: 21% and 22%
Population Mitotic Cells (%) [4]: 32% and 58%
Population Normal (%) [4]: 94% and 91%
Population Pyknosed Nuclei (%) [4]: 26% and 31%
Population Tubulin-Different-Phenotype (%) [4]: 83% and 68%
Total Cell Count [4]: 135 and 157
Population Apoptotic (%) [5]: 47% and 57%
Population Fragmented Nuclei (%) [5]: 23% and 38%
Population Healthy Nuclei (%) [5]: 60% and 44%
Population Hoechst High Intensity Objects (%) [5]: 1% and 5%
Population Membrane Permeable-Phenotype (%) [5]: 0% and 2%
Population Mitotic Cells (%) [5]: 52% and 42%
Population Normal (%) [5]: 98% and 94%
Population Pyknosed Nuclei (%) [5]: 16% and 17%
Population Tubulin-Different-Phenotype (%) [5]: 48% and 67%
Total Cell Count [5]: 132 and 159
Population Apoptotic (%) [6]: 76% and 44%
Population Fragmented Nuclei (%) [6]: 23% and 39%
Population Healthy Nuclei (%) [6]: 45% and 42%
Population Hoechst High Intensity Objects (%) [6]: 6%
Population Membrane Permeable-Phenotype (%) [6]: 0% and 19%
Population Mitochondria Different-Phenotype (%) [6]: 22% and 17%
Population Mitotic Cells (%) [6]: 23% and 55%
Population Normal (%) [6]: 93%
Population Pyknosed Nuclei (%) [6]: 31% and 18%
Population Tubulin-Different-Phenotype (%) [6]: 81% and 88%
Total Cell Count [6]: 145 and 159
